In ChEMBL document CHEMBL1132417, “Novel esters and amides of nonsteroidal antiinflammatory carboxylic acids as antioxidants and antiproliferative agents” (J Med Chem, 1999):

Key:
[1] = Inhibition of proliferation measured by inhibition of [3H]thymidine incorporation by HMVEC-L cells; type: functional, cell-based, Homo sapiens
How it was run: (§1)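 Human lung microvascular endothelial cells (HMVEC-L, donor, passages 3–9) were grown in EGM-MV to 75–90% confluence. Cells were given compound in fresh medium at 37 °C for 18 h, then pulsed 6 h with [3H]thymidine (2.5 μCi per 200 μL). TCA-precipitated DNA was solubilised in SDS and counted by liquid scintillation. IC50 by linear regression, or % inhibition at the stated concentration.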

Bos taurus = organism: Bos taurus; assay: Inhibition of [Fe(2+)]/ascorbate-induced oxidation of bovine heart membranes(antioxidant BHMLO); type: functional
How it was run: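 Bovine heart membranes (KCl-washed, 100000g pellet, 20 mg/mL protein stock in 25 mM HEPES/150 mM NaCl pH 7.4) were preincubated with compound for 30 min at 37 °C. Peroxidation was started with FeCl2/ascorbic acid and run for 15 min at 21 °C. TBARS were developed by heating at 80 °C and read at 540 nm against a malonaldehyde bis(dimethyl acetal) standard curve. IC50 by linear regression.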

[2] = (§2) Compound was evaluated for in vitro inhibition of proliferation measured by inhibition of [3H]thymidine incorporation by HMVEC-L cells; type: functional, Homo sapiens; parameters: concentration or dose not given beside the values; how it was run: as §1
HMVEC-L = assay: as §2; type: functional; parameters: concentration or dose not given beside the values; settings: Homo sapiens, dose or concentration not given here; how it was run: as §1

Compound	IC50 [1]	IC50 (Bos taurus)	Inhibition [2]	inhibition (HMVEC-L)
COc1ccc2cc([C@H](C)C(=O)OCCC3(C)Cc4c(C)c(O)c(C)c(C)c4O3)ccc2c1 (stereo in doubt; 2a)	9.1 µM	4.87 µM		
COc1ccc2cc(C(C)C(=O)OCC3(C)CCc4c(C)c(O)c(C)c(C)c4O3)ccc2c1 (stereo not drawn)	11.3 µM	4.36 µM		
COc1ccc2cc([C@H](C)C(=O)OCC3(C)COc4c(C)c(C)c(O)c(C)c43)ccc2c1 (stereo partly drawn)	19 µM	5.2 µM		
COc1ccc2cc(C(C)C(=O)OCCC3(C)CCc4c(C)c(OC)c(C)c(C)c4O3)ccc2c1 (stereo not drawn)	25 µM	14000 µM		
COc1ccc2cc(C(C)C(=O)OCCC3(C)CCc4c(C)c(OC(C)=O)c(C)c(C)c4O3)ccc2c1 (stereo not drawn)	11.5 µM	4.5 µM		
COc1ccc2cc([C@H](C)C(=O)OCCC3(C)Cc4c(C)c(O)c(C)c(C)c4O3)ccc2c1 (stereo in doubt; 2b)	16.6 µM	5.2 µM		
COc1ccc2cc([C@H](C)C(=O)OCCC3(C)Cc4c(C)c(O)c(C)c(C)c4O3)ccc2c1 (stereo in doubt; 2c)	16.4 µM	5.1 µM		
Cc1c(C)c2c(c(C)c1O)CCC(C)(C(=O)O)O2 (stereo not drawn) [TROLOX]		25.6 µM	20%	
COc1ccc2cc([C@@H](C)C(=O)NCC3(C)CCc4c(C)c(O)c(C)c(C)c4O3)ccc2c1 (stereo partly drawn)	4.5 µM	4.8 µM		
COc1ccc2cc(CC(=O)O)ccc2c1 [6-METHOXY-2-NAPHTHYLACETIC ACID]			5%	
COc1ccc2cc([C@H](C)COC(=O)CC3(C)CCc4c(C)c(O)c(C)c(C)c4O3)ccc2c1 (stereo partly drawn)	12 µM	4.4 µM		
COc1ccc2cc([C@H](C)C(=O)NCC3(C)CCc4c(C)c(OC(C)=O)c(C)c(C)c4O3)ccc2c1 (stereo partly drawn)	4 µM			
VITAMIN E [listing 1 of 2 here]		5170 µM		
Cc1c(C)c2c(c(C)c1O)CCC(C)(CCO)O2 (stereo not drawn)		3.82 µM	30%	
COc1ccc2cc(C(C)C(=O)NCCC3(C)Cc4c(C)c(O)c(C)c(C)c4O3)ccc2c1 (stereo not drawn)	1.9 µM	5.6 µM		
COc1ccc2cc([C@H](C)C(=O)OCCC3(C)CCc4c(C)c(O)c(C)c(C)c4O3)ccc2c1 (stereo partly drawn)	12.9 µM	7.66 µM		
COc1ccc2cc([C@H](C)C(=O)NCC3(C)CCc4c(C)c(O)c(C)c(C)c4O3)ccc2c1 (stereo partly drawn)	4.3 µM	2.5 µM		
COc1ccc2cc([C@@H](C)C(=O)OCC[C@@]3(C)CCc4c(C)c(O)c(C)c(C)c4O3)ccc2c1	22 µM			
VITAMIN E [listing 2 of 2 here]				22%
COc1ccc2cc(C(C)C(=O)OCC[C@@]3(C)CCc4c(C)c(O)c(C)c(C)c4O3)ccc2c1 (single isomer, unassigned)	11.7 µM	11.6 µM		
COc1ccc2cc([C@H](C)C(=O)OCC[C@]3(C)CCc4c(C)c(O)c(C)c(C)c4O3)ccc2c1	16.4 µM	9.6 µM		
COc1ccc2cc(C(C)C(=O)NCC3(C)CCc4c(C)c(OC(C)=O)c(C)c(C)c4O3)ccc2c1 (stereo not drawn)	3.3 µM	1.6 µM		
COc1ccc2cc([C@H](C)C(=O)O)ccc2c1 [NAPROXEN]	> 50 µM			
COc1ccc2cc(C(C)C(=O)NCCC3(C)CCc4c(C)c(O)c(C)c(C)c4O3)ccc2c1 (stereo not drawn)	7.4 µM	4.67 µM		
COc1ccc2cc(C(C)C(=O)NCC3(C)CCc4c(C)c(O)c(C)c(C)c4O3)ccc2c1 (stereo not drawn)	4.3 µM	3.99 µM		
COc1ccc2cc(C(C)C(=O)OCC3(C)Cc4c(C)c(O)c(C)c(C)c4O3)ccc2c1 (stereo not drawn)	7.3 µM	4.83 µM		
COc1ccc2cc(CC(=O)OCCC3(C)CCc4c(C)c(O)c(C)c(C)c4O3)ccc2c1 (stereo not drawn)		4.5 µM	44%	
